Measurements: ChEMBL document CHEMBL1133294, “Potent, selective 3-pyridylethanolamine beta3 adrenergic receptor agonists possessing a thiazole benzenesulfonamide pharmacophore” (Bioorg Med Chem Lett, 2000)
pEC50, pIC50: −log10 of the molar value.

Tests used:
[1] = target: Beta-2 adrenergic receptor (Homo sapiens, UniProt P07550); test: Binding affinity against human Beta-2 adrenergic receptor expressed in CHO cells using [125I]iodocyanopindolol; assay type: cell-based
[2] = target: Beta-1 adrenergic receptor (Homo sapiens, UniProt P08588); test: Binding affinity (measured using [125I]iodocyanopindolol) against human Beta-1 adrenergic receptor expressed in CHO cells; assay type: cell-based
Outline: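 Membranes from CHO cells expressing cloned human β1 receptor; competition binding against 125I-iodocyanopindolol.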

[3] = target: T1, Beta-3 adrenergic receptor (Homo sapiens, UniProt P13945); test: Percent increase in adenylyl cyclase activation in CHO cells expressing human beta-3 adrenergic receptor; assay type: functional, cell-based
Outline: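 Functional adenylyl cyclase stimulation via the β3 receptor. Activation expressed as percent of the maximal stimulation produced by isoproterenol.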
Target sequence in this assay (P13945 whole entry, looked up): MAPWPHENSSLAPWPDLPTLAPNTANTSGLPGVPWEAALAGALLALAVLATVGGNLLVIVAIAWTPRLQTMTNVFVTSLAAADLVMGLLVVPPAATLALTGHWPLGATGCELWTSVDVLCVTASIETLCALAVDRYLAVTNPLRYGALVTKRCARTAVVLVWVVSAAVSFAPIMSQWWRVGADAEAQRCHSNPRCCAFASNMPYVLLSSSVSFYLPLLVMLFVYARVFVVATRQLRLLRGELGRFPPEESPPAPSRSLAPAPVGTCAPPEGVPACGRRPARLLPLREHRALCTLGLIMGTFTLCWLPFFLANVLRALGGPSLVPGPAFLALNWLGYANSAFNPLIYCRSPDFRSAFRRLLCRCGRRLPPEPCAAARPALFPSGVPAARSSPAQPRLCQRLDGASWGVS

[4] = target: T1, Beta-3 adrenergic receptor; test: Stimulated increase in cAMP in CHO cells expressing human beta-3 receptor; assay type: functional, cell-based
Target sequence in this assay (P13945 whole entry): as the sequence (P13945 whole entry, looked up) above

[5] = Half life period was determined; assay type: ADME, organism-based, Canis lupus familiaris; conditions: dog, in vivo
Outline: (§1)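 Beagle dogs dosed orally at 10 mg/kg (solution in 0.5% methylcellulose/0.02% sodium lauryl sulfate with 2 equiv HCl) and iv at 3 mg/kg (PEG400/ethanol/normal saline 60:20:20 v/v/v). Blood taken predose and at 5 (iv only), 15, 30 min, 1, 2, 6, 8, 24 h. Plasma drug measured by LC/MS/MS.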

[6] = Bioavailability after peroral administration in dogs; assay type: ADME, organism-based, Canis lupus familiaris; conditions: dog, in vivo, po; outline: as §1
[7] = Oral bioavailability in dog; assay type: ADME, organism-based, Canis lupus familiaris; conditions: in vivo; outline: as §1

Beta-2 adrenergic receptor, sequence (P07550 whole entry): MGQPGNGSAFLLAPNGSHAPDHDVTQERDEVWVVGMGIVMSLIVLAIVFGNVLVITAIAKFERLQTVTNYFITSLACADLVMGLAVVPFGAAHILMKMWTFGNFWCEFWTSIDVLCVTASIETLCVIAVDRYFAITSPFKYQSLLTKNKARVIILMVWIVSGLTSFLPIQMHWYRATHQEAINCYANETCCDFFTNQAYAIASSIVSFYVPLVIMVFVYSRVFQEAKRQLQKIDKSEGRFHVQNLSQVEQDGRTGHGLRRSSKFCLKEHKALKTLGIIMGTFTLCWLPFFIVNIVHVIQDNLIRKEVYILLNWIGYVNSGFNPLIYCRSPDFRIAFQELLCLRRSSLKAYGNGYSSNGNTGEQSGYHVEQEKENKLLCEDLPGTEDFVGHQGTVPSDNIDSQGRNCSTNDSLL
Beta-1 adrenergic receptor, sequence (P08588 whole entry): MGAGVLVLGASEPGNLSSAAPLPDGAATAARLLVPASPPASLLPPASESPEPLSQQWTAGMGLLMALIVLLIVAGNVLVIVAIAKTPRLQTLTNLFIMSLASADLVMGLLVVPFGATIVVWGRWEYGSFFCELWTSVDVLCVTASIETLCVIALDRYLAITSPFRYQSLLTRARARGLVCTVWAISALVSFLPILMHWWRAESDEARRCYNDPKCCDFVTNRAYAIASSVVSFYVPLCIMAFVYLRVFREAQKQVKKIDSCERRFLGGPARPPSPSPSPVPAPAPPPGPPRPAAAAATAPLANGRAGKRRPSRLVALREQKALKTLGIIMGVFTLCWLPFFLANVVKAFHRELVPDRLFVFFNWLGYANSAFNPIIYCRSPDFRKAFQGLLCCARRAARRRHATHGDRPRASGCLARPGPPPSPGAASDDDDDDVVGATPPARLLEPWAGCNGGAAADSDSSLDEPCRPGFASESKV

O=S(=O)(Nc1ccc(CCNC[C@H](O)c2cccnc2)cc1)c1ccc(-c2nc(-c3cc4ccccc4s3)cs2)cc1
pIC50 [1]: 4.03
pIC50 [2]: 4.00
Max stimulation [3]: 94%
pEC50 [4]: 8.24

CC(=O)Nc1ccc(-c2csc(-c3ccc(S(=O)(=O)Nc4ccc(CCNC[C@H](O)c5cccnc5)cc4)cc3)n2)cc1
pIC50 [1]: 5.68
pIC50 [2]: 6.02
Max stimulation [3]: 82%
pEC50 [4]: 7.35

CCCCCCCCc1csc(-c2ccc(S(=O)(=O)Nc3ccc(CCNC[C@H](O)c4cccnc4)cc3)cc2)n1
pIC50 [1]: 5.52
pIC50 [2]: 5.43
Max stimulation [3]: 84%
pEC50 [4]: 8.00

O=S(=O)(Nc1ccc(CCNC[C@H](O)c2cccnc2)cc1)c1ccc(-c2nc(-c3ccc4ccccc4c3)cs2)cc1
pIC50 [1]: 5.20
pIC50 [2]: 4.89
Max stimulation [3]: 100%
pEC50 [4]: 8.70

O=c1n(CCCC2CCCC2)nnn1-c1ccc(S(=O)(=O)Nc2ccc(CCNC[C@H](O)c3cccnc3)cc2)cc1
half-life [5]: 3.6 h

O=S(=O)(Nc1ccc(CCNC[C@H](O)c2cccnc2)cc1)c1ccc(-c2nc(-c3ccc(O)cc3)cs2)cc1
pIC50 [1]: 5.24
pIC50 [2]: 5.96
Max stimulation [3]: 58%
pEC50 [4]: 7.35

O=S(=O)(Nc1ccc(CCNC[C@H](O)c2cccnc2)cc1)c1ccc(-c2nc(-c3ccccn3)cs2)cc1
pIC50 [1]: 5.40
pIC50 [2]: 5.19
Max stimulation [3]: 100%
pEC50 [4]: 7.66

O=S(=O)(Nc1ccc(CCNC[C@H](O)c2cccnc2)cc1)c1ccc(-c2nc(-c3ccc4ncccc4c3)cs2)cc1
pIC50 [1]: 5.10
pIC50 [2]: 5.22
Max stimulation [3]: 97%
pEC50 [4]: 8.57

O=S(=O)(Nc1ccc(CCNC[C@H](O)c2cccnc2)cc1)c1ccc(Cc2nc(Cc3ccc4ccccc4c3)cs2)cc1
pIC50 [1]: 5.70
pIC50 [2]: 5.60
Max stimulation [3]: 83%
pEC50 [4]: 7.92

CCCCCCCCc1csc(Cc2ccc(S(=O)(=O)Nc3ccc(CCNC[C@H](O)c4cccnc4)cc3)cc2)n1
pIC50 [1]: 6.00
pIC50 [2]: 6.07
Max stimulation [3]: 79%
pEC50 [4]: 8.01

O=S(=O)(Nc1ccc(CCNC[C@H](O)c2cccnc2)cc1)c1ccc(-c2nc(-c3ccc(F)c(F)c3)cs2)cc1
bioavailability [6]: 36%
Max stimulation [3]: 92%

CCCCCCc1ccc(-c2csc(-c3ccc(S(=O)(=O)Nc4ccc(CCNC[C@H](O)c5cccnc5)cc4)cc3)n2)cc1
pIC50 [1]: 4.05
pIC50 [2]: 4.28
Max stimulation [3]: 84%
pEC50 [4]: 8.92

O=S(=O)(Nc1ccc(CCNC[C@H](O)c2cccnc2)cc1)c1ccc(-c2nc(CCc3ccccc3)cs2)cc1
pIC50 [1]: 6.04
pIC50 [2]: 5.05
Max stimulation [3]: 70%
pEC50 [4]: 7.48

CCCCCCCCc1csc(N2CCc3cc(S(=O)(=O)Nc4ccc(CCNC[C@H](O)c5cccnc5)cc4)ccc32)n1
bioavailability [7]: 13%

CCCCCCc1csc(-c2ccc(S(=O)(=O)Nc3ccc(CCNC[C@H](O)c4cccnc4)cc3)cc2)n1
pIC50 [1]: 6.21
pIC50 [2]: 4.40
Max stimulation [3]: 69%
pEC50 [4]: 7.29

O=S(=O)(Nc1ccc(CCNC[C@H](O)c2cccnc2)cc1)c1ccc(-c2nc(Cc3ccc4ccccc4c3)cs2)cc1
pIC50 [1]: 5.64
pIC50 [2]: 5.48
Max stimulation [3]: 75%
pEC50 [4]: 8.30

O=S(=O)(Nc1ccc(CCNC[C@H](O)c2cccnc2)cc1)c1ccc(-c2nc(-c3cccnc3)cs2)cc1
pIC50 [1]: 5.52
pIC50 [2]: 5.15
Max stimulation [3]: 69%
pEC50 [4]: 7.40

O=S(=O)(Nc1ccc(CCNC[C@H](O)c2cccnc2)cc1)c1ccc(-c2nc(-c3ccc(F)cc3)cs2)cc1
pIC50 [1]: 5.72
pIC50 [2]: 5.82
Max stimulation [3]: 81%
pEC50 [4]: 8.02

CC(=O)NCCCCCc1csc(-c2ccc(S(=O)(=O)Nc3ccc(CCNC[C@H](O)c4cccnc4)cc3)cc2)n1
pIC50 [1]: 4.80
pIC50 [2]: 4.30
Max stimulation [3]: 82%
pEC50 [4]: 7.30

O=S(=O)(Nc1ccc(CCNC[C@H](O)c2cccnc2)cc1)c1ccc(-c2nc(Cc3ccc(F)cc3)cs2)cc1
pIC50 [1]: 5.60
pIC50 [2]: 5.52
Max stimulation [3]: 57%
pEC50 [4]: 8.21

O=S(=O)(Nc1ccc(CCNC[C@H](O)c2cccnc2)cc1)c1ccc(-c2nc(-c3c[nH]c4ccccc34)cs2)cc1
pIC50 [1]: 4.30
pIC50 [2]: 4.52
Max stimulation [3]: 100%
pEC50 [4]: 8.31

O=S(=O)(Nc1ccc(CCNC[C@H](O)c2cccnc2)cc1)c1ccc(-c2nc(-c3cc4ccccc4o3)cs2)cc1
pIC50 [1]: 4.31
pIC50 [2]: 4.05
Max stimulation [3]: 91%
pEC50 [4]: 8.04

CC(C)(C)c1ccc(-c2csc(-c3ccc(S(=O)(=O)Nc4ccc(CCNC[C@H](O)c5cccnc5)cc4)cc3)n2)cc1
pIC50 [1]: 5.70
pIC50 [2]: 5.80
Max stimulation [3]: 100%
pEC50 [4]: 8.62

O=S(=O)(Nc1ccc(CCNC[C@H](O)c2cccnc2)cc1)c1ccc(-c2nc(CCCC3CCCC3)cs2)cc1
pIC50 [1]: 5.52
pIC50 [2]: 5.15
Max stimulation [3]: 95%
pEC50 [4]: 7.59

O=S(=O)(Nc1ccc(CCNC[C@H](O)c2cccnc2)cc1)c1ccc(-c2nc(-c3cnc4ccccc4c3)cs2)cc1
pIC50 [1]: 4.33
pIC50 [2]: 4.72
Max stimulation [3]: 79%
pEC50 [4]: 8.14
